# In PMC8203602 (Clinical Pharmacology : Advances and Applications, 2021):
# Marks after values point to notes of the source that are not given here.
# Key:
# [1] = system: rat streptococcal cell wall arthritis model; conditions: cited from earlier work
# neutrophils = assay: Clinical laboratory neutrophil counts; format: in vivo, human; conditions: 50 mg BID group
# [2] = Plasma pharmacokinetics, single ascending dose cohorts; format: in vivo, human; conditions: for Tmax / half-life / AUC(0-inf) / AUC(0-t) / Cmax / Vd/F: human, plasma, oral; for CL/F: fasted, mean ± SD
# IL-6 [3] = assay: Ex vivo lipopolysaccharide-stimulated whole blood PD assay, IL-6; format: cell-based, human
# Summary of the method: (§1)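 Healthy adults were dosed orally, fasted. 10 mL blood was drawn: SAD pre-dose, 1, 12 and 24 h; MAD days 1 and 7 pre-dose, 4 and 12 h. Each analyte was read unstimulated, after ex vivo LPS, and after LPS plus 10 μM added test compound. Values were scaled to % day 1 pre-dose (LPS as maximum signal, spiked LPS as maximum inhibition). Plasma levels vs % inhibition were fit by inhibitory Emax (E0, Imax, IC50).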
# murine model of NOMID = conditions: cited from earlier work
# [4] = Plasma pharmacokinetics, multiple ascending dose cohorts; format: in vivo, human; conditions: for Tmax at 7 day: median (range)
# [5] = system: p-HSP27 (phosphorylated heat shock protein 27); assay: Ex vivo lipopolysaccharide-stimulated whole blood PD assay, p-HSP27; format: cell-based, human; conditions: inhibitory Emax model, all SAD/MAD cohorts
# Summary of the method: as §1
# IL-6 [6] = assay: Human whole blood stimulated with IL-1β, IL-6 inhibition; format: cell-based; conditions: data not shown
# [7] = Safety and tolerability assessments; format: in vivo, human; conditions: for Deaths / Discontinuations due to TEAEs / Number of TEAEs / Patients reporting TEAEs / Serious TEAEs: ATI-450 n=24
# TNF-α = assay: Ex vivo lipopolysaccharide-stimulated whole blood PD assay, TNF-α; format: cell-based, human
# Summary of the method: as §1
# IL-1β = assay: Ex vivo lipopolysaccharide-stimulated whole blood PD assay, IL-1β; format: cell-based, human
# Summary of the method: as §1
# [8] = inhibitory Emax model, all SAD/MAD cohorts
# [9] = SAD and MAD cohorts, ATI-450 n=48
# [10] = maximum observed (up to), versus baseline
smiles,measurement,setting,value
Cc1cnc(-c2ccnc(C(C)(C)O)n2)cc1-n1c(C)cc(OCc2ncc(F)cc2F)c(Cl)c1=O [ATI-450],Effect in arthritis model,[1],joint protective effects and preserved bone mineral density
same,Neutrophil count,neutrophils; day 7 (baseline 3318.4 cells/μL),2514.4 cells/μL
same,Mean reduction in neutrophils,neutrophils; day 7 versus baseline,24%
same,Tmax,[2],2 to 4 h
same,half-life,[2],8.5 to 11.2 h
same,AUC(0-inf),[2]; 10 mg,285 ± 78.4 ng·h/mL
same,AUC(0-t),[2]; 10 mg,276 ± 77.8 ng·h/mL
same,Cmax,[2]; 10 mg,39.4 ± 10.4 ng/mL
same,Tmax,[2]; 10 mg,2 h
same,Vd/F,[2]; 10 mg,430 ± 124 L
same,half-life,[2]; 10 mg,8.5 ± 3.2 h
same,AUC(0-inf),[2]; 30 mg,1100 ± 247 ng·h/mL
same,AUC(0-t),[2]; 30 mg,1070 ± 244 ng·h/mL
same,Cmax,[2]; 30 mg,122 ± 33.4 ng/mL
same,Tmax,[2]; 30 mg,4 h
same,Vd/F,[2]; 30 mg,451 ± 202 L
same,half-life,[2]; 30 mg,10.7 ± 3.3 h
same,AUC(0-inf),[2]; 50 mg,1460 ± 270 ng·h/mL
same,AUC(0-t),[2]; 50 mg,1430 ± 254 ng·h/mL
same,Cmax,[2]; 50 mg,161 ± 20.4 ng/mL
same,Tmax,[2]; 50 mg,3 h
same,Vd/F,[2]; 50 mg,445 ± 94.7 L
same,half-life,[2]; 50 mg,9.1 ± 2.4 h
same,AUC(0-inf),[2]; 100 mg,3650 ± 523 ng·h/mL
same,AUC(0-t),[2]; 100 mg,3490 ± 476 ng·h/mL
same,Cmax,[2]; 100 mg,426 ± 111 ng/mL
same,Tmax,[2]; 100 mg,2 h
same,Vd/F,[2]; 100 mg,440 ± 190 L
same,half-life,[2]; 100 mg,11.2 ± 5.8 h
same,CL/F,[2]; single dose 10 mg,37.0 ± 8.8 L/h
same,CL/F,"[2]; single dose 30 mg, one subject excluded",28.4 ± 7.1^a L/h
same,CL/F,[2]; single dose 50 mg,35.1 ± 6.3 L/h
same,CL/F,[2]; single dose 100 mg,27.9 ± 4.3 L/h
same,Increase in AUC0-inf across dose range,"[2]; single doses, 10 to 100 mg",~12.8 fold
same,Increase in AUC0-t across dose range,"[2]; single doses, 10 to 100 mg",~12.6 fold
same,Increase in Cmax across dose range,"[2]; single doses, 10 to 100 mg",approximately 10.8 fold
same,inhibition at 50 mg,"IL-6 [3]; Homo sapiens, 168 h, read-out: IL-6 inhibition",> 50%
same,Imax (maximum percent inhibition),IL-6 [3]; [8],greater than 96%
same,Effect on bone marrow levels of IL-1β,"murine model of NOMID; NOMID mice, relative to placebo",reduction in bone marrow levels of IL-1β
same,Effect on disease,murine model of NOMID; transgenic NOMID mice,dramatic attenuation of disease
same,CLss/F,"[4]; 10 mg BID, day 7, mean ± SD",37.4 ± 10.9 L/h
same,Cmin,"[4]; 10 mg BID, day 7, mean ± SD",8.1 ± 3.1 ng/mL
same,"Rac, AUCtau (accumulation ratio for AUCtau)","[4]; 10 mg BID, day 7, mean ± SD",1.4 ± 0.3
same,"Rac, Cmax (accumulation ratio for Cmax)","[4]; 10 mg BID, day 7, mean ± SD",1.6 ± 0.6
same,CLss/F,"[4]; 30 mg BID, day 7, mean ± SD",33.9 ± 5.9 L/h
same,Cmin,"[4]; 30 mg BID, day 7, mean ± SD",28.8 ± 10.7 ng/mL
same,"Rac, AUCtau (accumulation ratio for AUCtau)","[4]; 30 mg BID, day 7, mean ± SD",1.4 ± 0.3
same,"Rac, Cmax (accumulation ratio for Cmax)","[4]; 30 mg BID, day 7, mean ± SD",1.2 ± 0.3
same,CLss/F,"[4]; 50 mg BID, day 7, mean ± SD",37.3 ± 11.7 L/h
same,Cmin,"[4]; 50 mg BID, day 7, mean ± SD",58.7 ± 32.8 ng/mL
same,"Rac, AUCtau (accumulation ratio for AUCtau)","[4]; 50 mg BID, day 7, mean ± SD",1.3 ± 0.4
same,"Rac, Cmax (accumulation ratio for Cmax)","[4]; 50 mg BID, day 7, mean ± SD",1.3 ± 0.5
same,Increase in AUCtau over dose range,"[4]; 10 to 50 mg BID, day 1",5.9 fold
same,Increase in Cmax over dose range,"[4]; 10 to 50 mg BID, day 1",5.4 fold
same,Increase in AUCtau over dose range,"[4]; 10 to 50 mg BID, day 7",5.2 fold
same,Increase in Cmax over dose range,"[4]; 10 to 50 mg BID, day 7",4.2 fold
same,Day of administration by which steady state appeared to be reached,"[4]; all BID dose levels, based on mean Ctrough days 2 through 6",≤ 2 days
same,AUC,"[4]; human, plasma, oral, 10 mg",288 ± 81.5 ng·h/mL
same,AUC(0-t),"[4]; human, plasma, oral, 10 mg",365 ± 111 ng·h/mL
same,Cmax at 7 day,"[4]; human, plasma, oral, 10 mg",51.8 ± 15.8 ng/mL
same,Vd/F,"[4]; human, plasma, oral, 10 mg",517 ± 203 L
same,concentration at 7 day,"[4]; human, plasma, oral, 10 mg",24 ± 6.8 ng/mL
same,half-life,"[4]; human, plasma, oral, 10 mg, t1/2, 10 mg BID, day 7, mean ± SD",9.6 ± 2.1 h
same,Tmax at 7 day,"[4]; human, plasma, oral, 10 mg, 10 mg BID, day 7",2 h
same,AUC,"[4]; human, plasma, oral, 30 mg",909 ± 163 ng·h/mL
same,AUC(0-t),"[4]; human, plasma, oral, 30 mg",1200 ± 309 ng·h/mL
same,Cmax at 7 day,"[4]; human, plasma, oral, 30 mg",146 ± 33.6 ng/mL
same,Vd/F,"[4]; human, plasma, oral, 30 mg",483 ± 85.1 L
same,concentration at 7 day,"[4]; human, plasma, oral, 30 mg",75.6 ± 13.4 ng/mL
same,half-life,"[4]; human, plasma, oral, 30 mg, t1/2, 30 mg BID, day 7, mean ± SD",10.3 ± 3.2 h
same,Tmax at 7 day,"[4]; human, plasma, oral, 30 mg, 30 mg BID, day 7",2 h
same,AUC,"[4]; human, plasma, oral, 50 mg",1510 ± 660 ng·h/mL
same,AUC(0-t),"[4]; human, plasma, oral, 50 mg",2260 ± 1070 ng·h/mL
same,Cmax at 7 day,"[4]; human, plasma, oral, 50 mg",219 ± 77.8 ng/mL
same,Vd/F,"[4]; human, plasma, oral, 50 mg",586 ± 163 L
same,concentration at 7 day,"[4]; human, plasma, oral, 50 mg",126 ± 55 ng/mL
same,half-life,"[4]; human, plasma, oral, 50 mg, t1/2, 50 mg BID, day 7, mean ± SD",11.6 ± 3.7 h
same,Tmax at 7 day,"[4]; human, plasma, oral, 50 mg, 50 mg BID, day 7",3 h
same,half-life,"[4]; human, plasma, oral, Mean t1/2 across all SAD and MAD cohorts, all SAD and MAD cohorts",9 to 12 h
same,half-life,"[4]; human, plasma, oral, Mean terminal t1/2 across doses, 10 to 50 mg BID, day 7",9 to 12 h
same,Tmax,"[4]; human, plasma, oral, Median tmax across all SAD and MAD cohorts, all SAD and MAD cohorts",2 to 4 h
same,Imax (maximum percent inhibition),[5],greater than 96%
same,Potency for inhibiting IL-6,IL-6 [6],comparable to that for TNF-α and IL-8
same,Deaths,[7]; MAD cohort,0
same,Discontinuations due to TEAEs,[7]; MAD cohort,0
same,Number of TEAEs,[7]; MAD cohort,24
same,Patients reporting TEAEs,[7]; MAD cohort,12 (50.0) n (%)
same,Serious TEAEs,[7]; MAD cohort,0
same,Subjects with TEAEs considered related to study drug,[7]; SAD 10 mg cohort,0 subjects
same,Subjects with TEAEs considered related to study drug,"[7]; SAD 30 mg cohort (nausea, headache, dizziness)",2 [33%] subjects
same,Subjects with TEAEs considered related to study drug,[7]; SAD 50 mg cohort (headache),1 [17%] subjects
same,Subjects with TEAEs considered related to study drug,[7]; SAD 100 mg cohort (dizziness),1 subjects
same,"Findings in vital signs, electrocardiograms, or clinical laboratory values",[7]; SAD and MAD cohorts,No clinically significant findings
same,TEAE: Abdominal pain,[7]; [9],2 (4.2) n (%)
same,TEAE: Constipation,[7]; [9],3 (6.3) n (%)
same,TEAE: Dizziness,[7]; [9],6 (12.5) n (%)
same,TEAE: Headache,[7]; [9],10 (20.8) n (%)
same,TEAE: Nausea,[7]; [9],2 (4.2) n (%)
same,TEAE: Upper respiratory tract infection,[7]; [9],3 (6.3) n (%)
same,TEAE: Vomiting,[7]; [9],0 n (%)
same,Deaths,[7]; SAD cohort,0
same,Discontinuations due to TEAEs,[7]; SAD cohort,0
same,Number of TEAEs,[7]; SAD cohort,15
same,Patients reporting TEAEs,[7]; SAD cohort,7 (29.2) n (%)
same,Serious TEAEs,[7]; SAD cohort,0
same,Imax (maximum percent inhibition),TNF-α; [8],greater than 96%
same,Inhibition of TNF-α versus baseline,TNF-α; [10],up to 92.7%
same,Imax (maximum percent inhibition),IL-1β; [8],74%
same,Inhibition of IL-1β versus baseline,IL-1β; [10],≤ 83.0%
